From ChEMBL document CHEMBL2311419, “Discovery of coumarin-dihydropyridine hybrids as bone anabolic agents” (J Med Chem, 2013)
Active and inactive are the calls of the source. The rule behind the calls is not given here.

Tests used:
[1] = organism: Mus musculus; assay: Stimulation of alkaline phosphatase activity in mouse calvarial osteoblasts at 1 pM to 1 uM after 48 hrs by spectrophotometric analysis
In short: (§1)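 Calvarial osteoblasts were exposed to compounds over 1 pM to 1 µM. ALP activity was read spectrophotometrically as optical density at 405 nm. Results were expressed as % ALP activity, with EC50 and Emax derived from the concentration series.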

[2] = organism: Mus musculus; assay: Stimulation of alkaline phosphatase activity in mouse calvarial osteoblasts at 1 pM to 1 uM after 48 hrs by spectrophotometric analysis relative to nifedipine
[3] = tested on: Calvarial osteoblast; assay: Induction of mineralization in mouse calvarial osteoblasts assessed as increase of mineralized nodules formation at 100 pM after 21 days by alizarin red-S staining based spectrophotometric analysis; assay type: functional
[4] = tested on: Calvarial osteoblast; assay: Induction of mineralization in mouse calvarial osteoblasts assessed as increase of mineralized nodules formation measuring concentration required for maximum activity after 21 days by alizarin red-S staining based spectrophotometric analysis; assay type: functional
[5] = organism: Mus musculus; assay: Stimulation of alkaline phosphatase activity in mouse calvarial osteoblasts assessed as concentration required for maximum activity after 48 hrs by spectrophotometric analysis; in short: as §1
[6] = tested on: Mus musculus; assay: Induction of new bone formation in ovariectomized BALB/c mouse model assessed as increase in bone formation rate at 5 mg/kg/day, po qd for 8 weeks by bone histomorphometry analysis (Rvb =0.10 um'3/um'2/day); assay type: functional
[7] = tested on: Mus musculus; assay: Induction of new bone formation in ovariectomized BALB/c mouse model assessed as increase in bone formation rate at 1 mg/kg/day, po qd for 8 weeks by bone histomorphometry analysis (Rvb =0.10 um'3/um'2/day); assay type: functional
[8] = tested on: Mus musculus; assay: Induction of new bone formation in ovariectomized BALB/c mouse model assessed as increase in mineral apposition rate at 10 mg/kg/day, po qd for 8 weeks by bone histomorphometry analysis (Rvb =0.11 um/day); assay type: functional
[9] = tested on: Mus musculus; assay: Induction of new bone formation in ovariectomized BALB/c mouse model assessed as increase in mineral apposition rate at 1 mg/kg/day, po qd for 8 weeks by bone histomorphometry analysis (Rvb =0.11 um/day); assay type: functional
[10] = tested on: Mus musculus; assay: Inhibition of osteoclastogenesis in ovariectomized BALB/c mouse model assessed as increase in OPG/RANKL ratio at 5 to 10 mg/kg/day, po qd for 8 weeks by qPCR analysis; assay type: functional, organism-based
[11] = tested on: Mus musculus; assay: Inhibition of osteoclastogenesis in ovariectomized BALB/c mouse model assessed as suppression of RANK gene expression at 5 to 10 mg/kg/day, po qd for 8 weeks by qPCR analysis; assay type: functional, organism-based
[12] = tested on: Mus musculus; assay: Inhibition of osteoclastogenesis in ovariectomized BALB/c mouse model assessed as suppression of TRAP gene expression at 5 to 10 mg/kg/day, po qd for 8 weeks by qPCR analysis; assay type: functional, organism-based
[13] = tested on: Mus musculus; assay: Inhibition of osteoclastogenesis in ovariectomized BALB/c mouse model assessed as suppression of RANK gene expression at 1 mg/kg/day, po qd for 8 weeks by qPCR analysis; assay type: functional, organism-based
[14] = tested on: Mus musculus; assay: Inhibition of osteoclastogenesis in ovariectomized BALB/c mouse model assessed as suppression of TRAP gene expression at 1 mg/kg/day, po qd for 8 weeks by qPCR analysis; assay type: functional, organism-based
[15] = tested on: Mus musculus; assay: Induction of osteoblast differentiation in ovariectomized BALB/c mouse model assessed as upregulation of COL1 mRNA expression at 1 mg/kg/day, po qd for 8 weeks by qPCR analysis; assay type: functional, organism-based
[16] = tested on: Mus musculus; assay: Induction of osteoblast differentiation in ovariectomized BALB/c mouse model assessed as upregulation of BMP2 mRNA expression at 1 mg/kg/day, po qd for 8 weeks by qPCR analysis; assay type: functional, organism-based
[17] = tested on: Mus musculus; assay: Induction of osteoblast differentiation in ovariectomized BALB/c mouse model assessed as upregulation of COL1 mRNA expression po administered qd for 8 weeks by qPCR analysis; assay type: functional, organism-based
[18] = tested on: Mus musculus; assay: Inhibition of bone turnover in ovariectomized BALB/c mouse model assessed as reduction in ovariectomy-induced serum CTx levels at 1 mg/kg/day, po qd for 8 weeks by ELISA; assay type: functional, organism-based
[19] = tested on: Mus musculus; assay: Inhibition of bone turnover in ovariectomized BALB/c mouse model assessed as reduction in ovariectomy-induced serum osteocalcin levels at 1 to 5 mg/kg/day, po qd for 8 weeks by ELISA relative to control; assay type: functional, organism-based
[20] = tested on: Mus musculus; assay: Antiosteoporotic activity in ovariectomized BALB/c mouse model assessed as restoration of ovariectomy-induced increase in structural model index at 10 mg/kg/day, po qd for 8 weeks; assay type: functional, organism-based
[21] = tested on: Mus musculus; assay: Antiosteoporotic activity in ovariectomized BALB/c mouse model assessed as restoration of ovariectomy-induced increase in structural model index at 5 mg/kg/day, po qd for 8 weeks; assay type: functional, organism-based
[22] = tested on: Mus musculus; assay: Antiosteoporotic activity in ovariectomized BALB/c mouse model assessed as restoration of ovariectomy-induced increase in structural model index at 1 mg/kg/day, po qd for 8 weeks; assay type: functional, organism-based
[23] = tested on: Mus musculus; assay: Antiosteoporotic activity in ovariectomized BALB/c mouse model assessed as restoration of ovariectomy-induced increase in trabecular separation at 10 mg/kg/day, po qd for 8 weeks (reference value: 0.99+/-0.08mm); assay type: functional, Trabecula
[24] = tested on: Mus musculus; assay: Antiosteoporotic activity in ovariectomized BALB/c mouse model assessed as restoration of ovariectomy-induced increase in trabecular separation at 1 mg/kg/day, po qd for 8 weeks (reference value: 0.99+/-0.08mm); assay type: functional, Trabecula
[25] = tested on: Mus musculus; assay: Antiosteoporotic activity in ovariectomized BALB/c mouse model assessed as restoration of ovariectomy-induced reduction in bone volume/trabecular volume at 1 mg/kg/day, po qd for 8 weeks (reference value: 0.45+/-0.07%); assay type: functional, Trabecula; parameters: scale not given: the % may be the effect or the level left
[26] = tested on: Mus musculus; assay: Antiosteoporotic activity in ovariectomized BALB/c mouse model assessed as restoration of ovariectomy-induced deterioration of trabecular microarchitecture at 1 to 10 mg/kg/day, po qd for 8 weeks; assay type: functional, organism-based; settings: Trabecula
[27] = tested on: Calvarial osteoblast; assay: Induction of osteoblastogenesis in mouse calvarial osteoblasts assessed as increase in BMP2 expression at 100 pM to 10 nM by Western blotting analysis; assay type: functional, cell-based
[28] = tested on: Calvarial osteoblast; assay: Induction of osteoblastogenesis in mouse calvarial osteoblasts assessed as increase in RUNX2 expression at 100 pM to 10 nM by Western blotting analysis; assay type: functional, cell-based
[29] = tested on: Calvarial osteoblast; assay: Induction of osteoblastogenesis in mouse calvarial osteoblasts assessed as increase in expression of COL1 gene at 100 pM by qPCR analysis relative to control; assay type: functional, cell-based
[30] = tested on: Calvarial osteoblast; assay: Induction of osteoblastogenesis in mouse calvarial osteoblasts assessed as increase in expression of osteocalcin gene at 100 pM by qPCR analysis relative to control; assay type: functional, cell-based
[31] = tested on: Calvarial osteoblast; assay: Induction of osteoblastogenesis in mouse calvarial osteoblasts assessed as increase in expression of BMP2 gene at 100 pM by qPCR analysis relative to control; assay type: functional, cell-based
[32] = tested on: Calvarial osteoblast; assay: Induction of osteoblastogenesis in mouse calvarial osteoblasts assessed as increase in expression of COL1 gene at 100 pM to 10 nM by qPCR analysis relative to control; assay type: functional
[33] = Stimulation of alkaline phosphatase activity in mouse calvarial osteoblasts after 48 hrs by spectrophotometric analysis; in short: as §1

Structure (SMILES): CCOC(=O)C1=C(C)NC2=C(C(=O)CCC2)C1c1cc(C(C)CC)c2oc(=O)c(C(=O)OC)cc2c1 (stereo not drawn)
- Activity [1]: 80%
- Activity [2]: 32%
- Activity [3]: 65%
- Concentration for maximum mineralization [4]: 100 pM
- Concentration giving maximum ALP activity [5]: 100 pM
- Activity [6]: 0.33 um3/um2/day
- Activity [7]: 0.37 um3/um2/day
- Activity [8]: 0.276 micrometer/day
- Activity [9]: 0.291 micrometer/day
- inhibition [10]: Active
- inhibition [11]: Active
- inhibition [12]: Active
- inhibition [13]: Active
- inhibition [14]: Active
- Activity [15]: Active
- Activity [16]: Active
- Activity [17]: Dose-dependent effect
- inhibition [18]: Active
- inhibition [19]: Active
- Activity [20]: Active
- Activity [21]: Active
- Activity [22]: Active
- Activity [23]: 0.68 mm
- Activity [24]: 0.66 mm
- Activity [25]: 2.85%
- Activity [26]: Active
- Activity [27]: Active
- Activity [28]: Active
- Activity [29]: Active
- Activity [30]: Active
- Activity [31]: Active
- fold change (FC) [32]: 1.5
- EC50 [33]: 1.17 µM
